Laboratory results as given in ChEMBL document CHEMBL1124461, “Aromatic dienoyl tetramic acids. Novel antibacterial agents with activity against anaerobes and staphylococci” (J Med Chem, 1989).
Values after ≈ are worked out from the molar mass of the structure shown.

Assays:
[1] = tested on: Bacteroides fragilis; assay: Minimum inhibitory concentration against Bacteroides fragilis ATCC 25285; assay type: functional
Summary of the method: (§1)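 Anaerobic MICs by 2-fold dilution in Wilkens-Chalgren broth, reported in micrograms/milliliter.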

[2] = tested on: Bacteroides thetaiotaomicron; assay: Minimum inhibitory concentration against Bacteroides thetaiotaomicron ATCC 29741; assay type: functional; summary of the method: as §1
[3] = tested on: Clostridioides difficile; assay: Minimum inhibitory concentration against Clostridium difficile ATCC 9689; assay type: functional; summary of the method: as §1
[4] = tested on: Clostridium perfringens; assay: Minimum inhibitory concentration against Clostridium perfringens ATCC 13124; assay type: functional
Summary of the method: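 Anaerobic MIC by 2-fold dilution in Wilkens-Chalgren broth; values in µg/mL.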

[5] = tested on: Micrococcus luteus; assay: Minimum inhibitory concentration (MIC) against the cell line Micrococcus luteus ATCC 4698; assay type: functional
Summary of the method: (§2)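 Aerobic MICs by 2-fold dilution on brain–heart infusion agar, reported in micrograms/milliliter.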

[6] = tested on: Streptococcus pyogenes; assay: Minimum inhibitory concentration (MIC) against the cell line Streptococcus pyogenes EES61; assay type: functional; summary of the method: as §2
[7] = tested on: Staphylococcus aureus; assay: Minimum inhibitory concentration (MIC) against the cell line Staphylococcus aureus CMX 686B; assay type: functional; summary of the method: as §2
[8] = tested on: Escherichia coli; assay: Minimum inhibitory concentration (MIC) against the cell line Escherichia coli H560; assay type: functional; summary of the method: as §2
[9] = tested on: Staphylococcus epidermidis; assay: Minimum inhibitory concentration (MIC) against the strain Staphylococcus epidermidis 3519
[10] = tested on: Staphylococcus aureus; assay: Minimum inhibitory concentration (MIC) against the cell line Staphylococcus aureus 45; assay type: functional; summary of the method: as §2
[11] = tested on: Staphylococcus aureus; assay: Minimum inhibitory concentration (MIC) against the cell line Staphylococcus aureus ATCC 6538P; assay type: functional; summary of the method: as §2
[12] = tested on: Staphylococcus aureus; assay: Minimum inhibitory concentration (MIC) against the cell line Staphylococcus aureus A5177; assay type: functional; summary of the method: as §2
[13] = tested on: Streptococcus equinus; assay: Minimum inhibitory concentration (MIC) against the cell line Streptococcus bovis A5169; assay type: functional; summary of the method: as §2
[14] = tested on: Escherichia coli; assay: Minimum inhibitory concentration (MIC) against the cell line Escherichia coli juhl; assay type: functional; summary of the method: as §2
[15] = tested on: Pseudomonas aeruginosa; assay: Minimum inhibitory concentration (MIC) against the cell line Pseudomonas aeruginosa A5007; assay type: functional; summary of the method: as §2
[16] = target: DNA-directed RNA polymerase subunit beta (Escherichia coli K-12) (UniProt P0A8V2); assay: Percent inhibition at a concentration of 100 ug/mL of RNA polymerase isolated from Escherichia coli K12 (Sigma)
DNA-directed RNA polymerase subunit beta (Escherichia coli K-12), sequence (P0A8V2 whole entry, looked up): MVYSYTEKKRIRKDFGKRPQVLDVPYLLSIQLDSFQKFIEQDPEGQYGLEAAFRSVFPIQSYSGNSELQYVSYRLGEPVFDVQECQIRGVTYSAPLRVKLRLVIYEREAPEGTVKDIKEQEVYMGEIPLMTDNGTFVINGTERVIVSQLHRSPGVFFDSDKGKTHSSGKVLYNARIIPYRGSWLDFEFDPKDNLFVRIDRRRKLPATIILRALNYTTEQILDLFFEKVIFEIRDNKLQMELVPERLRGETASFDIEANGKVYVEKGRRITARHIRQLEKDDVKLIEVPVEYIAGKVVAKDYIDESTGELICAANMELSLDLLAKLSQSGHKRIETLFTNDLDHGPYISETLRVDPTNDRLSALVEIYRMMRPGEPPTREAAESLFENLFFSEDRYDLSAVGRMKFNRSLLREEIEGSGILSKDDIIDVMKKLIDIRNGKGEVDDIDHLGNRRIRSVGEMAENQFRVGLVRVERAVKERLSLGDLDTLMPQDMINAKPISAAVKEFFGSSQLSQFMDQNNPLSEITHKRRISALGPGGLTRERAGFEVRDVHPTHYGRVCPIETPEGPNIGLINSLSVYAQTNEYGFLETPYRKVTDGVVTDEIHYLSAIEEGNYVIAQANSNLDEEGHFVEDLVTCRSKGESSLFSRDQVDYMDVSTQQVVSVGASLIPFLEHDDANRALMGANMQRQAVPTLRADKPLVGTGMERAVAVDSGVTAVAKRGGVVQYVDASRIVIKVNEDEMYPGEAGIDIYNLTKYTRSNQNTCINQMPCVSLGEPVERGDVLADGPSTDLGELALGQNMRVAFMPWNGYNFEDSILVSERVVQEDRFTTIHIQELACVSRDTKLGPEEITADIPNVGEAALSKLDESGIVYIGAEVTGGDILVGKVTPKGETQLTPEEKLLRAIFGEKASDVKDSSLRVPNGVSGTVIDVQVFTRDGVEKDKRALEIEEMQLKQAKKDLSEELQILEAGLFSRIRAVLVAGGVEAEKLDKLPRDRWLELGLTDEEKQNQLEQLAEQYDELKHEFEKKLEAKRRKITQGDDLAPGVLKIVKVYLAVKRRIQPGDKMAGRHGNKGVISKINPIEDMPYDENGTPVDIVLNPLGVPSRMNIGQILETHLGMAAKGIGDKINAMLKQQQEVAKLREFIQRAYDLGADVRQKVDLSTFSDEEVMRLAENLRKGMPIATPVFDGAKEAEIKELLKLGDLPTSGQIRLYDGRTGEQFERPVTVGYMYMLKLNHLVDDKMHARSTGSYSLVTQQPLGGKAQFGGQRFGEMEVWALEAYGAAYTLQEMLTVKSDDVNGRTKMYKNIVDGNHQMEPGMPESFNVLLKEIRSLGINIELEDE

[17] = tested on: Staphylococcus aureus; assay: Compound is evaluated for cross resistance with DNA gyrase subunit A or B against Staphylococcus aureus 45; assay type: functional
Summary of the method: (§3)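 Aerobic MIC by 2-fold dilution on brain–heart infusion agar; values in µg/mL.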

[18] = tested on: Staphylococcus aureus; assay: Compound is evaluated for cross resistance with DNA gyrase subunit A or B against Staphylococcus aureus 45CR-1 (coumermycin resistant); assay type: functional; summary of the method: as §3
[19] = tested on: Staphylococcus aureus; assay: Compound is evaluated for cross resistance with DNA gyrase subunit A or B against Staphylococcus aureus 337-113 (norfloxacin-resistant); assay type: functional; summary of the method: as §3
[20] = tested on: Staphylococcus aureus; assay: Compound is evaluated for cross resistance with DNA gyrase subunit A or B against Staphylococcus aureus 730A; assay type: functional; summary of the method: as §3
[21] = tested on: Bacteroides fragilis; assay: Compound is evaluated for cross resistance with DNA gyrase subunit A or B against Bacteroides fragilis ATCC 25285; assay type: functional
[22] = tested on: Bacteroides fragilis; assay: Compound is evaluated for cross resistance with DNA gyrase subunit A or B against Bacteroides fragilis TirR (tirandamycin resistant); assay type: functional

SMILES	MIC [1] [mg/L]	MIC [2] [mg/L]	MIC [3] [mg/L]	MIC [4] [mg/L]	further results
CN1CC(O)=C(C(=O)/C=C/C=C/c2ccccc2)C1=O	62 (≈ 230 µM)	62 (≈ 230 µM)	16 (≈ 59.4 µM)	125 (≈ 464 µM)	
CC(/C=C/C(O)=C1\C(=O)CNC1=O)=C\c1cccc2ccccc12	1 (≈ 3.13 µM)	1 (≈ 3.13 µM)	1 (≈ 3.13 µM)	1 (≈ 3.13 µM)	MIC [5]: 12.5 mg/L (≈ 39.1 µM); MIC [6]: 12.5 mg/L (≈ 39.1 µM); MIC [7]: 3.1 mg/L (≈ 9.71 µM); MIC [8]: > 100 mg/L; MIC [9]: 6.2 mg/L (≈ 19.4 µM); MIC [10]: 3.1 mg/L (≈ 9.71 µM); MIC [11]: 3.1 mg/L (≈ 9.71 µM); MIC [12]: 3.1 mg/L (≈ 9.71 µM); MIC [13]: 6.2 mg/L (≈ 19.4 µM); MIC [14]: 100 mg/L (≈ 313 µM); MIC [15]: 100 mg/L (≈ 313 µM)
CC(/C=C/C(O)=C1\C(=O)CNC1=O)=C\c1ccc2ccccc2c1	≤ 0.5	≤ 0.5	≤ 0.5	≤ 0.5	MIC [5]: 6.2 mg/L (≈ 19.4 µM); MIC [6]: 12.5 mg/L (≈ 39.1 µM); MIC [7]: 0.78 mg/L (≈ 2.44 µM); MIC [8]: > 100 mg/L; MIC [9]: 3.1 mg/L (≈ 9.71 µM); MIC [10]: 0.78 mg/L (≈ 2.44 µM); MIC [11]: 0.78 mg/L (≈ 2.44 µM); MIC [12]: 1.56 mg/L (≈ 4.88 µM); MIC [13]: 12.5 mg/L (≈ 39.1 µM); MIC [14]: > 100 mg/L; inhibition [16]: 13.1%; MIC [15]: 100 mg/L (≈ 313 µM)
CN1CC(O)=C(C(=O)/C=C/C=C/c2ccccc2[N+](=O)[O-])C1=O	62 (≈ 197 µM)	62 (≈ 197 µM)	62 (≈ 197 µM)	62 (≈ 197 µM)	
CC(/C=C/C(O)=C1\C(=O)CN(C)C1=O)=C\C(C)c1ccccc1 (centres undefined)	8 (≈ 25.7 µM)	16 (≈ 51.4 µM)	125 (≈ 401 µM)	125 (≈ 401 µM)	
CC(/C=C/C(=O)C1=C(O)CN(C)C1=O)=C\c1ccc(F)c2ccccc12	2 (≈ 5.69 µM)	2 (≈ 5.69 µM)	31 (≈ 88.2 µM)	62 (≈ 176 µM)	
CC(/C=C/C(=O)C1=C(O)CN(C)C1=O)=C\c1cnc2ccccc2c1	2 (≈ 5.98 µM)	4 (≈ 12 µM)	2 (≈ 5.98 µM)	2 (≈ 5.98 µM)	
CCC[C@@H]1C[C@@H](C(=O)N[C@@H]([C@H]2O[C@H](SC)[C@H](O)[C@@H](O)[C@H]2O)[C@H](C)Cl)N(C)C1 [CLINDAMYCIN]	2 (≈ 4.71 µM)	8 (≈ 18.8 µM)	1 (≈ 2.35 µM)	< 0.5	
O=C(/C=C/C(Br)=C/c1ccccc1)C1=C(O)CNC1=O	8 (≈ 23.9 µM)	8 (≈ 23.9 µM)	8 (≈ 23.9 µM)	31 (≈ 92.8 µM)	inhibition [16]: 7.3%
COc1ccc(/C=C(C)/C=C/C(O)=C2\C(=O)CN(C)C2=O)c2ccccc12	62 (≈ 171 µM)	125 (≈ 344 µM)	4 (≈ 11 µM)	2 (≈ 5.5 µM)	
CN1CC(O)=C(C(=O)/C=C/C(Br)=C/c2ccccc2)C1=O	16 (≈ 46 µM)	16 (≈ 46 µM)	16 (≈ 46 µM)	8 (≈ 23 µM)	
CC(/C=C/C(=O)C1=C(O)CN(C)C1=O)=C\c1c(O)ccc2ccccc12	31 (≈ 88.7 µM)	31 (≈ 88.7 µM)	16 (≈ 45.8 µM)	16 (≈ 45.8 µM)	
CN1CC(O)=C(C(=O)/C=C/C(Cl)=C/c2ccccc2)C1=O	16 (≈ 52.7 µM)	16 (≈ 52.7 µM)	8 (≈ 26.3 µM)	8 (≈ 26.3 µM)	
CC(/C=C/C(O)=C1\C(=O)C2CCCN2C1=O)=C\c1ccc2ccccc2c1 (centres undefined)	31 (≈ 86.2 µM)	62 (≈ 172 µM)	16 (≈ 44.5 µM)	31 (≈ 86.2 µM)	
O=C(/C=C/C(Cl)=C/c1ccccc1)C1=C(O)CNC1=O	8 (≈ 27.6 µM)	8 (≈ 27.6 µM)	4 (≈ 13.8 µM)	4 (≈ 13.8 µM)	inhibition [16]: 3.2%
COCCOCc1ccc2ccccc2c1/C=C(C)/C=C/C(O)=C1\C(=O)CN(C)C1=O	125 (≈ 297 µM)	250 (≈ 593 µM)	8 (≈ 19 µM)	125 (≈ 297 µM)	
CN1CCN(c2cc3c(cc2F)c(=O)c(C(=O)O)cn3-c2ccc(F)cc2)CC1 [DIFLOXACIN]					MIC [17]: 0.25 mg/L (≈ 0.626 µM); MIC [18]: 0.25 mg/L (≈ 0.626 µM); MIC [19]: 4 mg/L (≈ 10 µM); MIC [20]: 0.25 mg/L (≈ 0.626 µM)
CC(/C=C/C(=O)C1=C(O)CN(C)C1=O)=C\c1ccc2ccccc2c1	< 0.5	31 (≈ 93 µM)	< 0.5	2 (≈ 6 µM)	MIC [5]: 1.56 mg/L (≈ 4.68 µM); MIC [17]: 0.25 mg/L (≈ 0.75 µM); MIC [6]: 50 mg/L (≈ 150 µM); MIC [18]: 0.25 mg/L (≈ 0.75 µM); MIC [21]: 0.5 mg/L (≈ 1.5 µM); MIC [19]: 0.25 mg/L (≈ 0.75 µM); MIC [7]: 1.56 mg/L (≈ 4.68 µM); MIC [8]: 200 mg/L (≈ 600 µM); MIC [9]: 1.56 mg/L (≈ 4.68 µM); MIC [22]: 0.5 mg/L (≈ 1.5 µM); MIC [10]: 1.56 mg/L (≈ 4.68 µM); MIC [11]: 1.56 mg/L (≈ 4.68 µM); MIC [12]: 1.56 mg/L (≈ 4.68 µM); MIC [20]: 0.25 mg/L (≈ 0.75 µM); MIC [13]: 200 mg/L (≈ 600 µM); MIC [14]: 200 mg/L (≈ 600 µM); inhibition [16]: 12.3%; MIC [15]: 100 mg/L (≈ 300 µM)
CC(/C=C/C(O)=C1\C(=O)CN(C)C1=O)=C\C(C)C1CCCCC1 (centres undefined)	8 (≈ 25.2 µM)	62 (≈ 195 µM)	2 (≈ 6.3 µM)	2 (≈ 6.3 µM)	
